Shown are actives, neighbours in structure and some others; about 2.9% of the full set was active somewhere.
GSIS activator – GLuc luminescence reporter in INS-1E cells, primary screen for activators of glucose-dependent secretion of insulin; INS-1E GLuc reporter insulin secretion, 2-3 h; activation, % at 16.6 µM; hit rate 0.61% among 370,000;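 active means lowest replicate activation of at least 40%, so every replicate reaches that level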;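 further: 0% = median of neutral control wells and 100% = median of IBMX positive control wells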
Cneo AK release – Cryptococcus neoformans cell lysis inducers, primary screen, AK release luminescence, single concentration; C. neoformans lysis, adenylate kinase release luminescence, 4 h; normalised: neutral wells 0, clomiphene wells 100; lysis activity, % at 15 µM; hit rate 0.2% among 360,000; AID 651654, 2012;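 active means mean lysis activity across replicates of at least 80%, whatever share of replicates individually reach that level; inactive means mean lysis activity below 80%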
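Test system: log-phase Cryptococcus neoformans yeast cells. Input: 5 × 10^6 yeast cells/mL. Medium: fresh YPD growth medium. Doses: single dose. Incubation: static 4 h at 37 °C with compound, 1 h detection. Measured by: luminescent adenylate kinase detection reagent. Read-out: signal increase indicating cell lysis. Benchmarks: Clomiphene.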
CDK5 p35 inh – inhibitors of human CDK5/p35 kinase, primary screen, biochemical, single concentration; Cyclin-dependent kinase 5 (Homo sapiens) + Cyclin-dependent kinase 5 activator 1 (Homo …; Recombinant CDK5/p35, ADP-Glo luminescence, 60 min; inhibition, % at 10 µM; hit rate 0.01% among 330,000;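 active means highest replicate inhibition of at least 50% and at least 75% of replicates reaching 50%; inconclusive means only one of the two criteria met; inactive means both criteria failed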;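 further: plate controls were DMSO neutral control for no effect and GW8510 at 10 µM for full effect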
dFosB activator – activators of delta FosB homodimer, primary screen, biochemical, fluorescence polarization, TAMRA-CDK5 oligo, single point; purified delta FosB; percent of positive-control signal above neutral wells; activation, % at 25 µM; hit rate 0.99% among 340,000;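 active means mean activation above about 17%, with every replicate also reaching it, limit read from the data, passing the limit was not always enough; inconclusive means only one of the two conditions met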
Target sequence (P13346 whole entry, looked up): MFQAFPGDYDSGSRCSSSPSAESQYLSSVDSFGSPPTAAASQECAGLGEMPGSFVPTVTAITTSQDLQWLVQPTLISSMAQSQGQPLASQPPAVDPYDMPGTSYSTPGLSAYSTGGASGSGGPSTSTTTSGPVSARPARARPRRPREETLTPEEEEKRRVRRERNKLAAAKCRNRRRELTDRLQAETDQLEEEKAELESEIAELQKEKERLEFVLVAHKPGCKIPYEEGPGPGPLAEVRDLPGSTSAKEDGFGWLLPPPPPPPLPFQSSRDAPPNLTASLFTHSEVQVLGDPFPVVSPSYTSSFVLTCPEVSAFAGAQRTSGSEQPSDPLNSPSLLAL
PAX8 reporter – inhibitors of PAX8-driven TPO luciferase reporter, primary screen, RMG-I cells, single concentration; SteadyGlo, 24 h; hit rate 1.2% among 360,000; inhibition, % at 12.6 µM;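 active means mean replicate inhibition at least 60% with every replicate also reaching 60%; inconclusive means only one of the two criteria is met; inactive means mean below 60% and not all replicates reaching 60%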;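 further: luciferase light reporting Pax8 driven TPO promoter activity; plate controls were median of neutral control wells for no effect and mitoxantrone controls for full effect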
HIV Env fusion – inhibitors of HIV-1 Env-driven cell-cell fusion, primary screen, HeLa-JRFL effector, CEM21 target cells, luciferase | inhibition, % at 12.3 µM | AID 651610, 2012 | hit rate 1.1% among 360,000;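 active means mean replicate inhibition score of at least 50 and every replicate individually at or above 50; inconclusive means only one of the two criteria met; inactive means mean below 50 and not all replicates reaching 50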;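 further: 0% = plate neutral controls and 100% = maraviroc near 300 nM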
An asterisk follows results filed as active; ? = inconclusive; · = no result shown; [ ] = dose if it differs, or a comment.

SMILES	GSIS activator	Cneo AK release	CDK5 p35 inh	dFosB activator	PAX8 reporter	HIV Env fusion
O=C(N/N=C/c1ccc([N+](=O)[O-])s1)c1ccccc1	-4	2	-1	4	20	-1
O=S(=O)(c1ccccc1F)N1CC[C@@H]2[C@@H](CO)Nc3ccc(C4=CCCCC4)cc3[C@@H]21	16	5	·	·	83*	·
CCCCCc1cc(=O)oc2c(C(CCN3CCCCC3)c3cc(OC)c(OC)c(OC)c3)c(OC)cc(OC)c12 (configuration not stated)	59*	-4	1	0	79*	-10
COc1cc2[nH]c(-c3ccc(C)cc3)cc(=O)c2cc1OC	57*	-2	2	-5	-59	-23
COc1ccccc1NC1=Nc2cccc3cccc1c23	-20	2	·	·	91*	-5
COc1cccc(-c2cnc3c(NC=O)cc(-c4ccc(OC)cc4OC)cn23)c1	·	-1	·	·	99*	-124
C[C@H]1CN([C@@H](C)CO)C(=O)c2cccc(NC(=O)Nc3ccccc3)c2O[C@@H]1CN(C)Cc1ccc(C(=O)Nc2ccccc2N)cc1	3	3	·	·	39	-29[16.7 µM]
C#CC(=O)N(c1ccc(OC)cc1OC)C(C(=O)NC1CCCC1)c1cccs1 (configuration not stated)	30	·	-1	-10	93*	109*
Cn1nc(-c2ccc(C(=O)Nc3cccnc3)cc2)c2ccccc2c1=O	·	·	-1	7	-12	3
CCC(C)Sc1cc(-c2nc3cc(C)ccn3c2NC2CCCCC2)ccc1OC (configuration not stated)	-37	-3	1	3	-1	7
C[C@@H]1CN([C@H](C)CO)C(=O)c2cccc(NC(=O)Nc3ccc(C(F)(F)F)cc3)c2O[C@@H]1CN(C)S(=O)(=O)c1cn(C)cn1	-10	-1	·	·	·	·
C[C@H](CO)N1C[C@H](C)[C@H](CN(C)CC2CCCCC2)Oc2ccc(NC(=O)Cc3cn(C)c4ccccc34)cc2CC1=O	-14	-3	·	·	·	-8[16.7 µM]
Cc1cc(C)n2nc(-c3ccc(Cl)cc3)cc2n1	-1	-2	1	-10	-138	-78
COc1cccc(CNC(=O)COC(=O)c2c(NC(C)=O)sc(C)c2C)c1	-5	2	2	-6	2	·
Cc1noc(C)c1S(=O)(=O)Nc1ccc2c(c1)C(=O)N([C@@H](C)CO)C[C@H](C)[C@H](CN(C)C(=O)Nc1ccc(C(F)(F)F)cc1)OCCCC[C@H](C)O2	1	0	·	·	89*	22[16.7 µM]
NC(=O)c1ccc(NC(=O)c2ccc(COc3ccccc3Br)cc2)cc1	17	0	1	4	-21	-26
Cc1cc(C)c2nc(Nc3nc(CSc4nc5ccccc5[nH]4)cc(=O)[nH]3)nc(C)c2c1	14	·	0	-6	28	83*
O=C(O)c1ccc(/C=N/Nc2ccc(C(F)(F)F)cn2)cc1	-11	·	57*	5	-102	-94
O=C1COc2ccc(C(=O)COC(=O)c3ccccc3F)cc2N1	5	0	0	3	-30	·
Fc1ccc(-c2csc3nnc(SCc4cccnc4)n23)cc1	56*	5	-2	-2	·	·
CC=Cc1ccc2n(c1=O)C[C@H]1[C@H](CO)[C@@H](C(=O)NC3CCC3)[C@@H]2N1Cc1cccnc1 (mixture of isomers)	-2	-5	·	·	·	·
CC(C)(C)CC(C)(C)N=C1Nc2ccccc2NC12C[C@H]1CCC(=O)N3CC[C@@H](C2)[C@@H]13 (some centres not stated)	·	0	1	4	-5	-64
COc1ccc(OC)c(-c2nnc3n2N=C(c2ccc(OC)c(OC4CCCC4)c2)CS3)c1	·	1	-3	10	89*	-54
C=C(C)C[C@H]1CCn2nncc2COCCNC1=O	-4	·	·	·	·	·
CN(CC(=O)Nc1ccc(OC(F)(F)F)cc1)C(=O)Cc1cccs1	-7	-2	1	-6	-6	62*
SMILES	GSIS activator	Cneo AK release	CDK5 p35 inh	dFosB activator	PAX8 reporter	HIV Env fusion
N#Cc1cccc(-c2ccc3c(c2)[C@H]2[C@H](CCN2C(=O)c2ccccc2F)[C@H](CO)N3)c1	12	-22	·	·	-1	·
COc1ccccc1-c1ccc2c(c1)O[C@@H](CN(C)S(=O)(=O)c1ccc(F)cc1)[C@H](C)CN([C@@H](C)CO)S2(=O)=O	2	0	·	·	27	·
O=C(Cn1cc(C(=O)c2cccs2)c2ccccc21)NCC1CCCO1 (configuration not stated)	·	-1	-2	0	7	-40
CCCC#Cc1ccc([C@H]2[C@@H](CO)N(C(=O)NC(C)C)[C@H]2CNC(C)=O)cc1	-10	·	·	·	·	·
COc1ccc([Si](C)(C)[C@@H]2[C@@H](CC(=O)N3Cc4ccccc4C[C@H]3CO)O[C@]3(C(=O)N(C)c4c(Br)cc(C)cc43)[C@H]2C)cc1	·	-3	·	·	81*	1[16.7 µM]
COc1cc(Nc2c3ccccc3nc3ccccc23)cc(OC)c1OC	-15	-1	0	44*	3	-76
c1csc(CNc2ncnc3sccc23)c1	·	-3	2	5	·	80*
CN1CCN(c2nc(-c3cccs3)nc3ccccc23)CC1	31	2	2	-32	-11	-9
COc1ccccc1CNC(=O)C[C@@H]1C[C@@H]2c3cc(NC(=O)Nc4ccccc4F)ccc3O[C@@H]2[C@H](CO)O1	23	103*	·	·	-16	19[16.7 µM]
C[C@@H]1CCCCO[C@@H](CN(C)S(=O)(=O)c2ccc(Cl)cc2)[C@@H](C)CN([C@@H](C)CO)C(=O)c2cc(NS(=O)(=O)c3ccc(F)cc3)ccc2O1	1	50	·	·	51	-5[16.7 µM]
C[C@@H]1CN([C@H](C)CO)C(=O)c2cc(-c3ccccc3F)cnc2O[C@H]1CN(C)C	16	-1	·	·	·	-4[16.7 µM]
O=C(N/N=C/c1sc(=O)n(Cc2ccc(Br)cc2)c1Cl)c1ccco1	-1	·	0	35*	47	-10
C[C@H](CO)N1C[C@H](C)[C@H](CN(C)S(=O)(=O)c2cn(C)cn2)Oc2cc(C#Cc3ccccc3)ccc2S1(=O)=O	-18	3	·	·	·	28[16.7 µM]
Cc1cc(=O)[nH]c2c1c(C)nn2C1CCCCC1	3	1	1	1	·	·
Cc1ccc(-n2nnnc2SCC(=O)NC(=O)Nc2ccc3c(c2)OCCO3)cc1	-4	·	-2	?	·	·

Screening results as filed in PubChem.
